The source made the active and inactive calls. The calls are words filed in the database; no cut-off is given here.
Legend:
[1] = target: Free fatty acid receptor 1 (Homo sapiens, UniProt O14842); assay: Agonist activity at human GPR40 expressed in CHO cells by calcium flux assay; type: functional, cell-based
In short: (§1)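 Intracellular calcium flux read in CHO cells transfected with GPR40; values are means of two or three independent experiments.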

[2] = target: Free fatty acid receptor 1 (Rattus norvegicus, UniProt Q8K3T4); assay: Agonist activity at rat GPR40 expressed in CHO cells by calcium flux assay; type: functional, cell-based; in short: as §1
Free fatty acid receptor 1 (Rattus norvegicus, UniProt Q8K3T4), sequence (Q8K3T4 whole entry): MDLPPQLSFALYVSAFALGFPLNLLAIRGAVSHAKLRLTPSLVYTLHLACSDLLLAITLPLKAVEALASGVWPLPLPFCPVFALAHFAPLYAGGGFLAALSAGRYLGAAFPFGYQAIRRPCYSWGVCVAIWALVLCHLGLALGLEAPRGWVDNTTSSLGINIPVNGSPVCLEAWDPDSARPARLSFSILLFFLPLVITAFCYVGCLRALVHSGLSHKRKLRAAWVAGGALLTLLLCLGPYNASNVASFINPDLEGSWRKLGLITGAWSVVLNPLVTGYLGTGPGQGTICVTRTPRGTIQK

[3] = Lipophilicity, log D of the compound at pH 7.4; type: physicochemical; settings: buffer
Homo sapiens = species on record: Homo sapiens; assay: Inhibition of mitochondrial respiratory chain complex 1 (unknown origin) at 100 uM
In short: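 Compound tested at 100 μM. Read-out is percent inhibition of mitochondrial respiratory chain complex 1.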

Rattus norvegicus [4] = assay: Antidiabetic activity in po dosed diabetic Zucker fatty rat model assessed as reduction of blood glucose level administered 30 mins prior to glucose challenge by oral glucose tolerance test; type: functional, organism-based
In short: (§2)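 Nine-week-old Zucker fatty rats fasted overnight; vehicle or compound given orally (1–10 mg/kg) 30 min before oral glucose load of 2 g/kg; blood sampled for plasma glucose and insulin; mean ± S.E., n = 6.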

[5] = Volume of distribution at steady state in F344 rat at 2 mg/kg, iv; type: ADME, organism-based; parameters: dose 2 mg/kg, route intravenous; settings: in vivo, read-out: Vdss
In short: (§3)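 F344 rats, single iv dose of 2 mg/kg, plasma pharmacokinetic parameters determined.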

Rattus norvegicus [6] = assay: Antidiabetic activity in diabetic Zucker fatty rat model assessed as increase in insulin level measured during OGTT at 1 to 10 mg/kg, po administered 30 mins prior to glucose challenge; type: functional, organism-based; in short: as §2
[7] = Oral bioavailability in F344 rat at 3 mg/kg; type: ADME, organism-based; settings: in vivo
In short: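 F344 rats. Bioavailability from an iv dose of 2 mg/kg paired with an oral dose of 3 mg/kg.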

[8] = AUC in diabetic Zucker fatty rat model measured during OGTT at 10 mg/kg, po administered 30 mins prior to glucose challenge; type: ADME, organism-based; parameters: dose 10 mg/kg, route oral; settings: in vivo
In short: (§4)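 9-week-old Zucker fatty rats were fasted overnight and given vehicle or compound orally 30 min before an oral glucose tolerance test with a 2 g/kg glucose challenge. Blood was sampled during the OGTT, and plasma exposure was reported as Cmax (µg/ml) and AUC (µg h/ml).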

Rattus norvegicus [9] = assay: Antidiabetic activity in diabetic Zucker fatty rat model assessed as reduction of blood glucose level at 3 mg/kg, po administered 30 mins prior to glucose challenge by oral glucose tolerance test relative to sitagliptin; type: functional
[10] = Half life in F344 rat at 2 mg/kg, iv; type: ADME, organism-based; parameters: dose 2 mg/kg, route intravenous; settings: in vivo; in short: as §3
[11] = Clearance in F344 rat at 2 mg/kg, iv; type: ADME, organism-based; parameters: dose 2 mg/kg, route intravenous; settings: in vivo; in short: as §3
[12] = Cmax in F344 rat at 3 mg/kg, po; type: ADME, organism-based; parameters: dose 3 mg/kg, route oral; settings: in vivo
In short: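 F344 rats, single oral dose of 3 mg/kg, plasma pharmacokinetic parameters determined.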

[13] = Cmax in diabetic Zucker fatty rat model measured during OGTT at 10 mg/kg, po administered 30 mins prior to glucose challenge; type: ADME, organism-based; parameters: dose 10 mg/kg, route oral; settings: in vivo
In short: (§5)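 Plasma exposure (Cmax, AUC) measured during OGTT in overnight-fasted Zucker fatty rats dosed orally 30 min before a 2 g/kg glucose challenge.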

[14] = Cmax in diabetic Zucker fatty rat model measured during OGTT at 1 mg/kg, po administered 30 mins prior to glucose challenge; type: ADME, organism-based; parameters: dose 1 mg/kg, route oral; settings: in vivo; in short: as §5
[15] = AUC in diabetic Zucker fatty rat model measured during OGTT at 1 mg/kg, po administered 30 mins prior to glucose challenge; type: ADME, organism-based; parameters: dose 1 mg/kg, route oral; settings: in vivo; in short: as §4
[16] = AUC in diabetic Zucker fatty rat model measured during OGTT at 3 mg/kg, po administered 30 mins prior to glucose challenge; type: ADME, organism-based; parameters: dose 3 mg/kg, route oral; settings: in vivo; in short: as §4
MIN6 = assay: Insulinotropic effect in mouse MIN6 cells in presence of 25 mM glucose; type: functional, cell-based
In short: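 MIN6 mouse insulinoma cells exposed to compound from 0.001 to 10 µM with 25 mM glucose; insulin secreted into medium measured; mean ± S.E. of 4 wells.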

[17] = Cmax in diabetic Zucker fatty rat model measured during OGTT at 3 mg/kg, po administered 30 mins prior to glucose challenge; type: ADME, organism-based; parameters: dose 3 mg/kg, route oral; settings: in vivo; in short: as §5
[18] = AUC in F344 rat at 3 mg/kg, po; type: ADME, organism-based; parameters: dose 3 mg/kg, route oral; settings: plasma
[19] = Oral bioavailability in F344 rat; type: ADME, organism-based; settings: in vivo
In short: (§6)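 F344 rats; single dose given iv at 10 mg/kg or orally at 10 mg/kg (some compounds iv 2 mg/kg and po 3 mg/kg); plasma drug levels used to derive pharmacokinetic parameters.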

[20] = Half life in F344 rat at 10 mg/kg, iv; type: ADME, organism-based; parameters: dose 10 mg/kg, route intravenous; settings: in vivo; in short: as §6
[21] = Cmax in F344 rat at 10 mg/kg, po; type: ADME, organism-based; parameters: dose 10 mg/kg, route oral; settings: in vivo; in short: as §6
[22] = AUC in F344 rat at 10 mg/kg, po; type: ADME, organism-based; parameters: dose 10 mg/kg, route oral; settings: plasma; in short: as §6
[23] = Clearance in F344 rat at 10 mg/kg, iv; type: ADME, organism-based; parameters: dose 10 mg/kg, route intravenous; settings: in vivo; in short: as §6
[24] = Oral bioavailability in F344 rat at 10 mg/kg; type: ADME, organism-based; settings: in vivo; in short: as §6
[25] = Volume of distribution at steady state in F344 rat at 10 mg/kg, iv; type: ADME, organism-based; parameters: dose 10 mg/kg, route intravenous; settings: in vivo, read-out: Vdss; in short: as §6
Rattus norvegicus [26] = assay: Antidiabetic activity in diabetic Zucker fatty rat model assessed as reduction of blood glucose level at 10 mg/kg, po administered 30 mins prior to glucose challenge by oral glucose tolerance test; type: functional, organism-based; parameters: dose 10 mg/kg; in short: as §2

Free fatty acid receptor 1 (Homo sapiens, UniProt O14842), sequence (O14842 whole entry): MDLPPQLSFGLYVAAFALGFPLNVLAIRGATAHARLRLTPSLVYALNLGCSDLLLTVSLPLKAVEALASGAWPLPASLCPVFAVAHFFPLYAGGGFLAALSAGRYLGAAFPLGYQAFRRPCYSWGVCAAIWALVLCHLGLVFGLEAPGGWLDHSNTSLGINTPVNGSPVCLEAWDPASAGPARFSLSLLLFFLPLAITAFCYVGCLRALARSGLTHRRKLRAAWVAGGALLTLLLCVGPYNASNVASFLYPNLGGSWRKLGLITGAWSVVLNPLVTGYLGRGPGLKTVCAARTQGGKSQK

| Structure (SMILES) | EC50 [1] [µM] | EC50 [2] [µM] | logD [3] | also measured |
| --- | --- | --- | --- | --- |
| Cc1cc(CCC(=O)O)cnc1OCc1cccc(-c2c(C)cccc2C)c1 | 2.5 | 9.1 | – | – |
| Cc1cccc(C)c1-c1cccc(COc2cc3c(cn2)C(CC(=O)O)OC3)c1 (configuration not stated) | 0.049 | 0.19 | – | – |
| Cc1cccc(C)c1-c1cccc(COc2cnc(CCC(=O)O)cn2)c1 | 0.0038 | 0.016 | 2.5 | – |
| Cc1cccc(C)c1-c1cccc(COc2ccc(CCC(=O)O)s2)c1 | 0.052 | 0.84 | > 2.4 | – |
| O=C(O)CCc1ccc(NCc2cccc(Oc3ccccc3)c2)cc1 [GW9508] | 0.013 | 0.099 | – | – |
| CCOC(CC(=O)O)c1ccc(OCc2cccc(C)c2)cc1 (configuration not stated) | 0.035 | 0.078 | – | – |
| CCOC(CC(=O)O)c1ccc(OCc2ccccc2)nc1 (configuration not stated) | 0.23 | 0.76 | 0.7 | inhibition (Homo sapiens): 1% |
| Cc1cccc(C)c1-c1cccc(COc2ccc(CC(C)C(=O)O)cn2)c1 (configuration not stated) | 0.065 | 2.1 | – | – |
| Cc1cccc(C)c1-c1cccc(COc2ncc(CCC(=O)O)cn2)c1 | 0.13 | 1.4 | 2 | – |
| Cc1cc(OCc2cccc(-c3c(C)cccc3C)c2)ncc1CCC(=O)O | 0.0093 | 0.13 | – | – |
| Cc1cccc(C)c1-c1cccc(COc2ccc(CCC(=O)O)nn2)c1 | 0.42 | 0.31 | – | – |
| Cc1cccc(C)c1-c1cccc(COc2ncc(CCC(=O)O)s2)c1 | 0.065 | 0.54 | – | – |
| CCOC(CC(=O)O)c1ccc(OCc2ccccc2C)cc1 (configuration not stated) | 0.02 | 0.079 | 1.2 | Activity (Rattus norvegicus [4]): Dose-dependent effect; Vd [5]: 0.16 L/kg; Activity (Rattus norvegicus [6]): Active; bioavailability [7]: 64%; AUC at 0.5 h [8]: 78000 ng·h/mL; fold change (FC) (Rattus norvegicus [9]): 3; half-life [10]: 22.2 min; clearance [11]: 6.17 mL/min/kg; Cmax [12]: 3300 ng/mL; Cmax [13]: 51000 ng/mL; Cmax [14]: 4100 ng/mL; AUC at 0.5 h [15]: 4800 ng·h/mL; AUC at 0.5 h [16]: 19000 ng·h/mL; inhibition (Homo sapiens): 6%; Activity (MIN6): Dose-dependent effect; Cmax [17]: 14000 ng/mL; AUC [18]: 5300 ng·h/mL |
| Cc1cccc(C)c1-c1cccc(COc2ccc(CCC(=O)O)nc2)c1 | 0.071 | 0.21 | 2.4 | – |
| Cc1cccc(C)c1-c1cccc(COc2ccc(C(F)CC(=O)O)cn2)c1 (configuration not stated) | 0.018 | 0.096 | – | inhibition (Homo sapiens): 91% |
| Cc1cccc(C)c1-c1cccc(COc2ccc(CCC(=O)O)cc2)c1 | 0.0067 | 0.018 | > 3.3 | bioavailability [19]: 0.9%; inhibition (Homo sapiens): 58% |
| COC(Cc1ccc(OCc2cccc(-c3c(C)cccc3C)c2)nc1)C(=O)O (configuration not stated) | 0.12 | > 10 | – | – |
| CCOC(CC(=O)O)c1ccc(OCc2cccc(-c3c(C)cccc3C)c2)nc1 (configuration not stated) | 0.014 | 0.13 | 2.8 | inhibition (Homo sapiens): 66% |
| Cc1cccc(C)c1-c1cccc(COc2ccc(C(C)CC(=O)O)cn2)c1 (configuration not stated) | 0.01 | 0.32 | 3.3 | inhibition (Homo sapiens): 39% |
| CCOC(CC(=O)O)c1ccc(OCc2ccc(C)cc2)cc1 (configuration not stated) | 0.37 | 0.29 | – | – |
| Cc1cccc(C)c1-c1cccc(COc2ccc(CCC(=O)O)cn2)c1 | 0.0035 | 0.038 | 3 | half-life [20]: 14.4 min; Cmax [21]: 3500 ng/mL; AUC [22]: 2000 ng·h/mL; clearance [23]: 20 mL/min/kg; bioavailability [24]: 24%; Vd [25]: 0.22 L/kg |
| Cc1cccc(C)c1-c1cccc(COc2ccc(CC(F)C(=O)O)cn2)c1 (configuration not stated) | 0.0086 | 0.25 | – | inhibition (Homo sapiens): 58% |
| N[C@@H](CC(=O)N1CCn2c(nnc2C(F)(F)F)C1)Cc1cc(F)c(F)cc1F | – | – | – | Activity (Rattus norvegicus [26]): Active |
| Cc1cccc(C)c1-c1cccc(COc2ccc(CCC(=O)O)c(C)n2)c1 | 0.081 | 1.1 | – | – |
